Common to all, as to type: functional
The species entered for assay [1] is Rattus norvegicus. Nature of the assay: Inhibition of threonine (0.5*10e-4) uptake by rat Hepatoma cells(HTC) at the specified Conc of 10 mM expressed as nM/mg of protein/min. In outline:
(§1)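 HTC hepatoma monolayers were grown in Medium 199 (pH 7.4, 26 mM NaHCO₃, antibiotics, 5–8% FBS) under 5% CO₂/95% air and seeded 3–4 days before testing. A 1-min uptake ran in Krebs-Ringer phosphate (pH 7.4, 37 °C), then the cells were washed with ice-cold Na⁺-free choline medium. Cells were extracted with 5% TCA and counted by scintillation. Protein was measured by modified Lowry with SDS and a BSA standard.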

In assay [2] the test system is Mus musculus. Nature of the assay: Inhibition of MeAIB(10e-4) uptake by Ehrlich cell at the specified Conc of 0.25 mM expressed as mM/kg of cell water/min. In short, it runs like this:
(§2)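 ¹⁴C-MeAIB uptake by Ehrlich ascites tumor cells propagated in Swiss white mice and washed in Na⁺-free media. Uptake ran for 1 min at 37 °C in 5% cell suspensions in Na⁺-containing Krebs-Ringer bicarbonate under 5% CO₂–O₂ (pH 7.4). Stopped by ice-cold dilution and centrifugation. ¹⁴C in the medium and in a sulfosalicylic acid cell extract was counted by liquid scintillation. Extracellular water was measured by sucrose.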

Assay [3] has as its system Mus musculus. Nature of the assay: Inhibition of MeAIB(10e-4) uptake by Ehrlich cell at the specified Conc of 0.5 mM expressed as mM/kg of cell water/min. In outline:
as §2

The subject of assay [4] is Mus musculus. Briefly: Inhibition of MeAIB(10e-4) uptake by Ehrlich cell at the specified Conc of 10 mM expressed as mM/kg of cell water/min. In short, it runs like this: as §2
Assay [5] has as its system Mus musculus. Briefly: Inhibition of MeAIB(10e-4) uptake by Ehrlich cell at the specified Conc of 2.5 mM expressed as mM/kg of cell water/min. In short, it runs like this: as §2
The species entered for assay [6] is Rattus norvegicus. Nature of the assay: Inhibition of threonine (0.5*10e-4) uptake by rat Hepatoma cells(HTC) at the specified Conc of 0.5 mM expressed as nM/mg of protein/min. In short, it runs like this:
as §1

Assay [7] is filed under the species Rattus norvegicus. Nature of the assay: Inhibition of threonine (0.5*10e-4) uptake by rat Hepatoma cells(HTC) at the specified Conc of 2.5 mM expressed as nM/mg of protein/min. In outline: as §1

The compound `CC(O)C(N)C(=O)O` (stereo not drawn) gave a Thr uptake in the assay listed under Rattus norvegicus [1] of 0.12.

For the compound `N[C@]1(C(=O)O)C[C@@H]2CC[C@@H](C2)C1`, the MeAIB uptake with Mus musculus [2] is 0.67; in the assay on Mus musculus [3] it was 0.66; in the assay on Mus musculus [4], 0.61; with Mus musculus [5], 0.64. Also, the Thr uptake was found to be 3.81 in the assay filed under Rattus norvegicus [6], 3.45 in the assay listed under Rattus norvegicus [1] and 3.52 in the assay filed under Rattus norvegicus [7].

For the origin of these results see ChEMBL document CHEMBL1122321, “Synthesis and transport applications of 3-aminobicyclo[3.2.1] octane-3-carboxylic acids” (1983).
